pIC50, pKd, pKi: −log10 of the molar value. In brackets after ≈: the same amount, converted by molar mass. Each block holds one compound with its values, some of them ahead of it. Activity calls are given as the source filed them. No cut-off for these calls is given here.
What was measured:
[1] = target: T1, Macrophage migration inhibitory factor (Homo sapiens, UniProt P14174); assay: Inhibition of C-terminal His-tagged recombinant human MIF expressed in Escherichia coli BL21 (DE3) using 4-HPP as substrate preincubated for 10 mins followed by substrate addition by UV absorption spectrum analysis
T1 sequence (P14174 whole entry): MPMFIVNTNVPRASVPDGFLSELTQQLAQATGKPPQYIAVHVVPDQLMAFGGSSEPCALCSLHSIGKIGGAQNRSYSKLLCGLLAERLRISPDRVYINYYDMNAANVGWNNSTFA

A549 [2] = assay: Inhibition of colony formation in human A549 cells at 100 uM incubated for 10 days by crystal violet staining based assay; format: functional, cell-based; conditions: time 10.0 day
Outline: (§1)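 A549 seeded at 100 cells/well in RPMI with 10% FBS, overnight, then treated 10 days (0.2% DMSO final); fixed 4% paraformaldehyde, stained 0.5% crystal violet; colonies (>50 cells) counted vs 0.2% DMSO control; three independent experiments.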

[3] = target: T2, Macrophage migration inhibitory factor (Homo sapiens) (UniProt P14174); assay: Binding affinity to C-terminal His-tagged recombinant human MIF expressed in Escherichia coli BL21 (DE3) assessed as inhibition of MIF interaction with MBP-fused human CD74 up to 50 uM preincubated for 10 mins with CD74 followed by MIF addition and measured after 30 mins by ELISA; conditions: dose microM <=50, time 40.0 min
T2 sequence (whole entry): T1 sequence (P14174 whole entry)
Outline: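 MIF (250 nM) coated on plates overnight at 4 °C, then blocked with 2% BSA for 1 h at RT. Inhibitor in DMSO premixed 10 min at RT with MBP–sCD74 (final 500 nM sCD74; inhibitor 1–100 μM), then added to wells for 30 min at RT. Bound sCD74 detected with rabbit anti-CD74 pAb and goat anti-rabbit HRP. No-inhibitor signal set to 100%, no-sCD74 signal to 0%. n = 3.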

[4] = target: T1, Macrophage migration inhibitory factor; assay: Displacement of 4'-(7-Hydroxy-2-oxo-2H-chromen-3-yl)-[1,1'-biphenyl]-4-carboxylic acid from C-terminal His-tagged recombinant human MIF expressed in Escherichia coli BL21 (DE3) preincubated for 10 mins followed by probe addition and measured after 10 mins by fluorescence assay
A549 [5] = assay: Toxicity in human A549 cells assessed as reduction in cell viability up to 20 uM measured after 24 hrs by MTS assay; format: cell-based; conditions: a549, 24 h
Outline: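 A549 cells treated 24 h; viability read by MTS assay.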

[6] = target: T1, Macrophage migration inhibitory factor; assay: (§2) Binding affinity to C-terminal His-tagged recombinant human MIF expressed in Escherichia coli BL21 (DE3) assessed as inhibition of MIF interaction with MBP-fused human CD74 preincubated for 10 mins with CD74 followed by MIF addition and measured after 30 mins by ELISA
Outline: (§3)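 MIF (250 nM, 100 μL) coated overnight at 4 °C, blocked 1 h with 2% BSA; inhibitor (1–100 μM) premixed 10 min with 500 nM MBP–sCD74, added 30 min at room temperature; bound sCD74 detected with rabbit anti-CD74 then HRP anti-rabbit, 30 min each; DMSO = 100%, no sCD74 = 0%; mean ± SD, n = 3.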

[7] = target: T2, Macrophage migration inhibitory factor (Homo sapiens); assay: as §2; conditions: time 40.0 min; outline: as §3
A549 [8] = assay: Inhibition of colony formation in human A549 cells at 2.5 to 10 uM incubated for 10 days by crystal violet staining based assay; format: functional, cell-based; conditions: dose microM 2.5-10, time 10.0 day; outline: as §1
[9] = target: T1, Macrophage migration inhibitory factor; assay: Binding affinity to C-terminal His-tagged recombinant human MIF expressed in Escherichia coli BL21 (DE3) at 200 nM by fluorescence assay
Outline: (§4)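 Equal volumes of fluorophore (diluted from 10 mM DMSO stock to 200 nM in PBS pH 7.4) and MIF dilution series (16–8000 nM) mixed, 10 min at room temperature; fluorescence read at Ex/Em 340/460 nm or 355/455 nm; KS from hyperbolic fit of specific binding curve; n = 3.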

[10] = target: T2, Macrophage migration inhibitory factor (Homo sapiens); assay: Binding affinity to C-terminal His-tagged recombinant human MIF expressed in Escherichia coli BL21 (DE3) assessed as fluorescence quenching at 50 nM by fluorescence assay; outline: as §4
[11] = target: T2, Macrophage migration inhibitory factor (Homo sapiens); assay: Inhibition of MIF (unknown origin) cultured in human A549 cells assessed as reduction in MIF-induced ERk phosphorylation at 10 uM preincubated with MIF for 10 mins followed by cell addition and measured after 10 mins by Western blot analysis; format: cell-based; conditions: time 20.0 min
Outline: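 A549 (2 × 10^5/well) cultured overnight; 150 ng/mL endotoxin-free MIF preincubated 10 min with compound, then applied to cells 10 min at 37 °C (0.2% DMSO); lysates (30 μg protein) blotted; pERK/GAPDH ratio; four independent experiments.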

[12] = target: T2, Macrophage migration inhibitory factor (Homo sapiens); assay: Competitive inhibition of C-terminal His-tagged recombinant human MIF expressed in Escherichia coli BL21 (DE3) up to 50 nM using varying levels of 4-HPP as substrate preincubated for 10 mins followed by substrate addition by Lineweaver-burk plot analysis; conditions: dose nM <=50, time 10.0 min
[13] = Half life of compound in pH 7.4 PBS buffer at 100 nM; format: physicochemical; conditions: pH 7.4, 0.1 µM
Outline: (§5)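 Fluorescence lifetime of 100 nM fluorophore in 1 mL PBS pH 7.4, measured alone or with 500 nM MIF.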

[14] = Solubility of compound in pH 7.4 phosphate buffer; format: physicochemical
Outline: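 Solubility measured in PBS pH 7.4.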

[15] = target: T2, Macrophage migration inhibitory factor (Homo sapiens); assay: Binding affinity to C-terminal His-tagged recombinant human MIF expressed in Escherichia coli BL21 (DE3) assessed as fluorescence quenching at 50 nM in presence of CuSO4 by fluorescence assay
Outline: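 Indicator displacement setup (100 nM MIF, 50 nM fluorophore, PBS pH 7.4) run with Cu2+ ions up to 200 μM; fluorescence read at Ex/Em 355/455 nm.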

Albumin = Albumin (Bos taurus, UniProt P02769); assay: Binding affinity to bovine serum albumin assessed as fluorescence quenching at 50 nM by fluorescence assay; format: ADME; conditions: cattle, isolated protein, 0.05 µM
Outline: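 Control for non-specific quenching: 50 nM fluorophore titrated with BSA (up to 800 nM) in PBS pH 7.4, fluorescence intensity compared against MIF titration.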

[16] = Half life of compound in pH 7.4 PBS buffer at 100 nM in presence of MIF; format: physicochemical; conditions: pH 7.4, 0.1 µM; outline: as §5
[17] = target: T2, Macrophage migration inhibitory factor (Homo sapiens); assay: Inhibition of C-terminal His-tagged recombinant human MIF expressed in Escherichia coli BL21 (DE3) at 25 uM using 4-HPP as substrate preincubated for 10 mins followed by substrate addition by UV absorption spectrum analysis relative to control
[18] = target: T2, Macrophage migration inhibitory factor (Homo sapiens); assay: Binding affinity to C-terminal His-tagged recombinant human MIF expressed in Escherichia coli BL21 (DE3) at 100 nM in presence of 3-(3,4-Dimethoxyphenyl)-7-hydroxy-3,4-dihydro-2Hbenzo[e][1,3]oxazin-2-one by fluorescence assay
[19] = Emission property of the compound in pH 7.4 PBS buffer assessed as maximum emission wavelength at 200 nm by fluorescence spectra analysis; conditions: pH 7.4, 200 nM
[20] = target: T2, Macrophage migration inhibitory factor (Homo sapiens); assay: Binding affinity to C-terminal His-tagged recombinant human MIF expressed in Escherichia coli BL21 (DE3) assessed as fluorescence quenching at 200 nM by fluorescence assay; outline: as §4
[21] = target: T1, Macrophage migration inhibitory factor; assay: Binding affinity to C-terminal His-tagged recombinant human MIF expressed in Escherichia coli BL21 (DE3) at 100 nM by fluorescence assay
Outline: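 Fluorescent indicator displacement in PBS pH 7.4. Compound preincubated with MIF 10 min at RT, then 7-hydroxycoumarin indicator added for another 10 min at RT. Final MIF 100 nM, indicator 50 nM, DMSO 2.5%. Fluorescence read at Ex/Em 355/455 nm. EC50 for fluorescence recovery from nonlinear fit, converted to Kd with a displacement equation using indicator KS. Three independent experiments.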

[22] = Absorption property of the compound in pH 7.4 PBS buffer assessed as maximum absorption wavelength at 100 uM by UV-vis spectra analysis; format: physicochemical; conditions: pH 7.4, 100 µM
Outline: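 UV absorption spectra recorded at 100 μM compound in PBS pH 7.4 containing 5% (v/v) DMSO on a plate reader; wavelength of maximum absorbance taken.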

pIC50 [1]: 6.33
pKi [1]: 6.51
SMILES: O=c1oc2cc(O)ccc2cc1-c1ccc(Br)cc1

SMILES: COC(=O)CC1CC(c2ccc(O)cc2)=NO1 (stereo not given)
inhibition (A549 [2]): Active
inhibition [3]: inactive

pIC50 [1]: 5.75
pKi [1]: 5.93
SMILES: O=c1oc2cc(O)ccc2cc1-c1ccccc1

pKd [4]: 5.25
pKi [1]: 5.10
SMILES: COc1ccc(C(=O)N/N=C/c2ccc(O)c(F)c2)cc1

pIC50 [1]: 5.71
pKi [1]: 5.89
SMILES: O=c1oc2cc(O)ccc2cc1-c1cccc(Cl)c1

pIC50 [1]: 4.72
pKi [1]: 4.90
SMILES: O=c1oc2cc(O)ccc2cc1-c1ccccc1Cl

pIC50 [1]: 6.16
pKi [1]: 6.34
SMILES: Cc1ccc(-c2cc3ccc(O)cc3oc2=O)cc1

pIC50 [1]: 5.73
pKi [1]: 5.91
SMILES: COc1cccc(-c2cc3ccc(O)cc3oc2=O)c1

pIC50 [1]: 5.66
pKi [1]: 5.84
SMILES: O=c1oc2cc(O)ccc2cc1-c1ccc2ccccc2c1

pIC50 [1]: 5.60
pKi [1]: 5.77
SMILES: O=c1oc2cc(O)ccc2cc1-c1ccc(F)cc1

pIC50 [1]: 6.04
pKi [1]: 6.21
SMILES: O=c1oc2cc(O)ccc2cc1-c1ccc(Cl)cc1

pIC50 [1]: 5.56
pKi [1]: 5.73
SMILES: COc1ccccc1-c1cc2ccc(O)cc2oc1=O

pIC50 [6]: 4.44
inhibition [7]: Dose-dependent effect
pKd [9]: 7.80
Ks [10]: 16 nM
inhibition [11]: Active
inhibition [12]: Active
t1/2 [13]: 4.2 nanoseconds
solubility ([14]; buffer): 18.8 µg/mL (≈ 52.5 µM)
Activity [15]: Active
Activity (Albumin): Not Active
t1/2 [16]: 4 nanoseconds
SMILES: O=C(O)c1ccc(-c2ccc(-c3cc4ccc(O)cc4oc3=O)cc2)cc1
Activity (A549 [5]): Non-Toxic
inhibition (A549 [8]): Active

pIC50 [1]: 6.14
pKi [1]: 6.32
SMILES: O=c1oc2cc(O)ccc2cc1-c1ccc(I)cc1

pKd [4]: 5.36
SMILES: O=C(NCc1cn(-c2ccc(O)c(F)c2)nn1)c1cc2ccccc2[nH]1

inhibition [17]: 11%
SMILES: O=C(Nc1ccccc1)c1cc2ccc(O)cc2oc1=O

pIC50 [1]: 4.73
pKi [1]: 4.91
SMILES: CCOC(=O)c1cc2ccc(O)cc2oc1=O

pKd [4]: 6.33
solubility ([14]; phosphate buffer): 2.2 µg/mL (≈ 7.63 µM)
pKi [1]: 6.36
SMILES: Oc1ccc(-n2cc(-c3cc4ccccc4cn3)nn2)cc1

pKd [4]: 5.40
SMILES: Oc1ccc(-n2cc(-c3ccccn3)nn2)cc1

Activity [18]: inactive
Activity [19]: 460 nm
Activity [20]: Active
pKd [21]: 6.41
Activity [22]: 340 nm
pIC50 [1]: 6.25
SMILES: COc1ccc(-c2cc3ccc(O)cc3oc2=O)cc1

SMILES: COc1ccc(N2Cc3ccc(O)cc3OC2=O)cc1OC
pKd [4]: 6.96
inhibition [3]: inactive
pKd [21]: 6.81
pKi [1]: 7.00

pKd [4]: 5.85
solubility ([14]; phosphate buffer): 10.8 µg/mL (≈ 28 µM)
SMILES: O=C(NCc1cn(-c2ccc(O)c(F)c2)nn1)c1cc2cc(Cl)ccc2[nH]1

inhibition [17]: 12%
SMILES: O=C(NCc1ccccc1)c1cc2ccc(O)cc2oc1=O
